Common to all, as to format: functional, organism-based
The test system of experiment [1] is Plasmodium falciparum. The experiment can be described thus: Antimalarial activity against chloroquine-sensitive Plasmodium falciparum D10.
The subject of experiment [2] is Plasmodium falciparum. The experiment can be described thus: Antimalarial activity against chloroquine-resistant Plasmodium falciparum K1.
The test system of experiment [3] is Plasmodium falciparum. The experiment can be described thus: Antimalarial activity against chloroquine-resistant Plasmodium falciparum W2. In outline:
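W2 parasites in RPMI-1640 with 10% human serum, synchronized with 5% D-sorbitol. From ring stage, exposed 48 h to a concentration series added from DMSO stocks (≤0.1% DMSO; controls 0.1% DMSO). Fixed 48 h in 1% formaldehyde/PBS pH 7.4 at room temperature, stained with 1 nM YOYO-1, and parasitemia read by flow cytometry. IC50 from % control parasitemia by nonlinear regression, duplicate experiments.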

The term IC50 denotes the concentration that inhibits the measured activity by half. A high value points to weaker potency in that assay. With `O=C(CN(CCCNc1ccnc2cc(Cl)ccc12)C(=O)c1cnccn1)NC1CCCCC1`, the IC50 in experiment [1] stood at 240 nM; in experiment [2], 520 nM; in experiment [3], 870 nM.

Take `CC(C)(C)NC(=O)CN(CCCNc1ccnc2cc(Cl)ccc12)C(=O)c1ccncc1`: the IC50 in experiment [1] is more than 20000 nM; in experiment [2], 18200 nM; in experiment [3] it was 3800 nM.

`CC(C)(C)NC(=O)CN(CCCNc1ccnc2cc(Cl)ccc12)C(=O)c1cnccn1`: the values for the IC50 in experiment [1], in experiment [2] and in experiment [3] were 1370 nM, 2290 nM and 1650 nM, respectively.

For the compound `CC(C)(C)NC(=O)CN(CCNc1ccnc2cc(Cl)ccc12)C(=O)c1ccncc1`, the results for the IC50 in experiment [1], in experiment [2] and in experiment [3] were 1060 nM, 1100 nM and 990 nM, respectively.

Consider `O=C(CN(CCNc1ccnc2cc(Cl)ccc12)C(=O)c1cnccn1)NC1CCCCC1`, for which the figures for the IC50 in experiment [1], in experiment [2] and in experiment [3] were 790 nM, 1350 nM and more than 10000 nM, respectively.

As to `O=C(CN(CCNc1ccnc2cc(Cl)ccc12)C(=O)c1ccncc1)NC1CCCCC1`, the IC50 in experiment [1] is 540 nM; in experiment [2] it was 530 nM; in experiment [3], 610 nM.

Take `CC(C)(C)NC(=O)CN(CCNc1ccnc2cc(Cl)ccc12)C(=O)c1cnccn1`: the values for the IC50 in experiment [1], in experiment [2] and in experiment [3] were 710 nM, 1130 nM and 1190 nM, respectively.

As to `O=C(CN(CCCNc1ccnc2cc(Cl)ccc12)C(=O)c1ccncc1)NC1CCCCC1`, the IC50 was 230 nM in experiment [1], 70 nM in experiment [2] and 1560 nM in experiment [3].

Turning to `O=C(CN(CCCNc1ccnc2cc(Cl)ccc12)C(=O)c1ccc(O)cc1O)NC1CCCCC1`, the IC50 in experiment [1] came to 1670 nM; in experiment [2], 3820 nM; in experiment [3], 5930 nM.

(Values after ChEMBL document CHEMBL1137111, “Application of multi-component reactions to antimalarial drug discovery. Part 1: Parallel synthesis and antiplasmodial activity of new 4-aminoquinoline Ugi adducts” (Bioorg Med Chem Lett, 2004).)
